In ChEMBL document CHEMBL4808195, “Discovery of heterocyclic substituted dihydropyrazoles as potent anticancer agents” (Bioorg Med Chem Lett, 2021):
The source made the active and inactive calls. The calls are words filed in the database; no cut-off is given here.

Tests used:
HCC1806 [1] = assay: Anticancer activity against human HCC1806 cells assessed as inhibition of cell growth at 10 uM measured by SRB method; type: functional
MDA-MB-231 = assay: Anticancer activity against human MDA-MB-231 cells assessed as inhibition of cell growth at 10 uM measured by SRB method; type: functional
NCI-H1975 = assay: Anticancer activity against human NCI-H1975 cells assessed as inhibition of cell growth at 10 uM measured by SRB method; type: functional
HCC1806 [2] = assay: Anticancer activity against human HCC1806 cells assessed as inhibition of cell proliferation; type: functional, cell-based
HCT-116 = assay: Anticancer activity against human HCT-116 cells assessed as inhibition of cell proliferation; type: functional, cell-based
HeLa = assay: Anticancer activity against human HeLa cells assessed as inhibition of cell proliferation; type: functional, cell-based
A549 = assay: Anticancer activity against human A549 cells assessed as inhibition of cell proliferation; type: functional, cell-based
HCC1806 [3] = assay: Anticancer activity against human HCC1806 cells assessed as inhibition of cell proliferation at 2 to 10 uM measured after 48 hrs by SRB assay; type: functional, cell-based; settings: dose 2-10 µM
Summary of the method: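 HCC1806 cells were exposed to the compound for 24, 48 and 72 h. Proliferation inhibition rate was read by SRB assay at each time point. Experimental triplicates, shown with SD.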

HCC1806 [4] = assay: Cell cycle arrest in human HCC1806 cells assessed as increase in cell population at G2/M phase at 2.5 to 5 uM measured after 12 hrs by flowcytometry method; type: functional, cell-based; settings: dose 2.5-5 µM
Summary of the method: (§1)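 HCC1806 cells were treated with the compound for 12 h. Cell-cycle distribution was determined by flow cytometry, and the phase fractions were quantified from experimental duplicates with SD.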

HCC1806 [5] = assay: Cell cycle arrest in human HCC1806 cells assessed as decrease in cell population at G1 phase at 2.5 to 5 uM measured after 12 hrs by flowcytometry method; type: functional, cell-based; settings: dose 2.5-5 µM; summary of the method: as §1
HCC1806 [6] = assay: Cell cycle arrest in human HCC1806 cells assessed as decrease in cell population at S phase at 2.5 to 5 uM measured after 12 hrs by flowcytometry method; type: functional, cell-based; settings: dose 2.5-5 µM; summary of the method: as §1
HCC1806 [7] = assay: Cell cycle arrest in human HCC1806 cells assessed as increase in p21 accumulation at 2.5 to 5 uM measured after 12 hrs by western blot assay; type: functional, cell-based; settings: dose 2.5-5 µM
Summary of the method: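 HCC1806 cells were exposed to the compound for 12 h. p21 protein level was detected by immunoblotting, with β-actin as the loading control.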

Row | Compound | inhibition at 10 µM (HCC1806 [1]) | inhibition at 10 µM (MDA-MB-231) | inhibition at 10 µM (NCI-H1975) | further results
1 | CN1CCN(c2ccc(C3=NN(C(=O)c4ccc(C(F)(F)F)cc4)C(c4ccc(N(C)C)cc4)C3)cc2)CC1 (configuration not stated) | 84.1% | 55.4% | 93.2% | IC50 (HCC1806 [2]): 5.4 µM; IC50 (HCT-116): > 10 µM; IC50 (HeLa): > 100 µM; IC50 (A549): > 10 µM
2 | CN1CCN(c2ccc(C3=NN(S(=O)(=O)c4ccc(F)cc4)C(c4ccc(N(C)C)cc4)C3)cc2)CC1 (configuration not stated) | 92.3% | 15.7% | 95.7% | IC50 (HCC1806 [2]): 6.1 µM; IC50 (HCT-116): > 10 µM; IC50 (HeLa): > 10 µM; IC50 (A549): 9.6 µM
3 | CN1CCN(c2ccc(C3=NN(C(=O)/C=C/c4ccccc4)C(c4ccc(N(C)C)cc4)C3)cc2)CC1 (configuration not stated) | 71% | 35.9% | 81% | IC50 (HCC1806 [2]): 9.05 µM; IC50 (HCT-116): > 10 µM; IC50 (HeLa): > 10 µM; IC50 (A549): > 10 µM
4 | CN1CCN(c2ccc(C3=NN(S(=O)(=O)c4ccc(C#N)cc4)C(c4ccc(N(C)C)cc4)C3)cc2)CC1 (configuration not stated) | 99.8% | 99.8% | 100% | IC50 (HCC1806 [2]): 2.99 µM; IC50 (HCT-116): 3.6 µM; IC50 (HeLa): 3 µM; IC50 (A549): 3.6 µM; Activity (HCC1806 [3]): Active; Activity (HCC1806 [4]): Active; Activity (HCC1806 [5]): Active; Activity (HCC1806 [6]): Active; Activity (HCC1806 [7]): Active
5 | CN(C)c1ccc(C2CC(c3ccc(-n4cncn4)cc3)=NN2)cc1 (configuration not stated) | 6.8% | 7% | -3.3% | 
6 | CN(C)c1ccc(C2CC(c3ccc(-n4cncn4)cc3)=NN2C(=O)c2cc(Cl)cc(Cl)c2)cc1 (configuration not stated) | 5.3% | 9.4% | 8.4% | 
7 | CN(C)c1ccc(C2CC(c3ccc(-n4cncn4)cc3)=NN2C(=O)Cc2ccccc2)cc1 (configuration not stated) | -6.9% | 2.9% | -4% | 
8 | CN(C)c1ccc(C2CC(c3ccc(-n4ccnc4)cc3)=NN2S(C)(=O)=O)cc1 (configuration not stated) | 11.3% | 12% | -3.8% | 
9 | CN1CCN(c2ccc(C3=NN(S(=O)(=O)c4ccc(C(F)(F)F)cc4)C(c4ccc(N(C)C)cc4)C3)cc2)CC1 (configuration not stated) | 27% | 12.1% | 18.9% | 
10 | CC(=O)N1N=C(c2ccc(-n3ccnc3)cc2)CC1c1ccc(N(C)C)cc1 (configuration not stated) | -9.7% | 5% | -2.1% | 
11 | Cc1ccc(S(=O)(=O)N2N=C(c3ccc(-n4cncn4)cc3)CC2c2ccc(N(C)C)cc2)cc1 (configuration not stated) | 27.7% | 20.7% | 20% | 
12 | CN(C)c1ccc(C2CC(c3ccc(-n4ccnc4)cc3)=NN2C(=O)c2ccc(F)cc2)cc1 (configuration not stated) | 7.1% | 9.4% | -3.5% | 
13 | CN1CCN(c2ccc(C3=NN(S(=O)(=O)C4CC4)C(c4ccc(N(C)C)cc4)C3)cc2)CC1 (configuration not stated) | 4.7% | 3.7% | 0.2% | 
14 | CN(C)c1ccc(C2CC(c3ccc(-n4ccnc4)cc3)=NN2S(=O)(=O)c2ccc([N+](=O)[O-])cc2)cc1 (configuration not stated) | 46.6% | 41.5% | 53% | 
15 | COC(=O)CC(=O)N1N=C(c2ccc(-n3ccnc3)cc2)CC1c1ccc(N(C)C)cc1 (configuration not stated) | 2.1% | 2.3% | -0.1% | 
16 | CN(C)c1ccc(C2CC(c3ccc(-n4ccnc4)cc3)=NN2C(=O)CCCl)cc1 (configuration not stated) | -5.2% | 2.1% | -2.5% | 
17 | CN(C)c1ccc(C2CC(c3ccc(-n4cncn4)cc3)=NN2C(=O)/C=C/c2ccccc2)cc1 (configuration not stated) | -3.7% | 8.5% | -2.3% | 
18 | COC(=O)CC(=O)N1N=C(c2ccc(N3CCN(C)CC3)cc2)CC1c1ccc(N(C)C)cc1 (configuration not stated) | -8.3% | -0.4% | -2.2% | 
19 | CN1CCN(c2ccc(C3=NN(C(=O)Cc4ccccc4)C(c4ccc(N(C)C)cc4)C3)cc2)CC1 (configuration not stated) | 1% | 1.9% | -2.8% | 
20 | CN(C)c1ccc(C2CC(c3ccc(-n4cncn4)cc3)=NN2S(=O)(=O)c2ccc(C#N)cc2)cc1 (configuration not stated) | 35.1% | 32.8% | 22.6% | 
21 | Cc1ccc(C(=O)N2N=C(c3ccc(N4CCN(C)CC4)cc3)CC2c2ccc(N(C)C)cc2)cc1 (configuration not stated) | -2.5% | -0.7% | -0.4% | 
22 | Cc1ccc(S(=O)(=O)N2N=C(c3ccc(-n4ccnc4)cc3)CC2c2ccc(N(C)C)cc2)cc1 (configuration not stated) | 66% | 50.8% | 50.5% | 
23 | CN1CCN(c2ccc(C3=NN(S(=O)(=O)c4ccc(Br)cc4)C(c4ccc(N(C)C)cc4)C3)cc2)CC1 (configuration not stated) | 87.1% | 23.7% | 70.8% | IC50 (HCC1806 [2]): 8.65 µM; IC50 (HCT-116): > 10 µM; IC50 (HeLa): > 10 µM; IC50 (A549): > 10 µM
24 | CN(C)c1ccc(C2CC(c3ccc(-n4cncn4)cc3)=NN2S(=O)(=O)c2ccc(F)cc2)cc1 (configuration not stated) | 24.1% | 12.1% | -0.5% | 
